Among the data in ChEMBL document CHEMBL4699465, “Isolation of Isotrichophycin C and Trichophycins G-I from a Collection of Trichodesmium thiebautii” (J Nat Prod, 2020) are EC50 values, retold here.

The subject of this experiment is N2a. Kind of experiment: Cytotoxicity against mouse Neuro-2a cells assessed as reduction in cell viability incubated for 72 hrs by MTT assay. The format is functional, cell-based. The method, boiled down: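 Murine neuroblastoma neuro-2A cells were tested over a range of concentrations, with four technical replicates per concentration. Each assay was run in triplicate. Doxorubicin served as the positive control. EC50 was taken from concentration–viability curves.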

Structures are written as SMILES.

Consider `C=CC[C@@H](OC(C)=O)[C@H](C)CCCC[C@@H](OC(C)=O)[C@H](C)C[C@H](C)CC[C@H](C/C(=C\Cl)Cc1ccccc1)OC(C)=O`, for which the EC50 is above 100 µM.
To `C[C@H](CC[C@@H](O)C/C(=C\Cl)Cc1ccccc1)C[C@@H](C)[C@@H](O)C/C=C/Cl` belongs 13 µM.
Turning to `CC(=O)O[C@H](CC[C@@H](C)C[C@@H](C)[C@H](C/C=C/Cl)OC(C)=O)C/C(=C\Cl)Cc1ccccc1`, the EC50 was above 100 µM.
For `COc1cccc2c1C(=O)c1c(O)c3c(c(O)c1C2=O)C[C@@](O)(C(=O)CO)C[C@@H]3O[C@H]1C[C@H](N)[C@H](O)[C@H](C)O1` [DOXORUBICIN], the concentration for a half-maximal effect (EC50) turned out to be 127 µM.
With `C[C@H](CC[C@@H](O)C/C(=C/Cl)CCCC#CBr)C[C@@H](C)[C@@H](O)C/C=C/Cl` the figure was above 100 µM.
With `C#CCCC/C(=C/Cl)C[C@H](O)CC[C@@H](C)C[C@@H](C)[C@H](O)CCCC[C@@H](C)[C@H](O)CC=C` the figure was 12 µM; with `C#CCCCCC/C(=C/Cl)CC[C@H](O)/C=C(\C)[C@H](O)CC=C`, above 50 µM.
To `C=CC[C@H](O)[C@H](C)C[C@H](C)CC[C@@H](O)C/C(=C\Cl)Cc1ccccc1` belongs 8.4 µM; to `COC1=CC(=O)O[C@@H]([C@H](C)C[C@H](C)CC(C)=O)C1`, above 100 µM; to `C#CCCC/C(=C\Cl)C[C@H](O)CC[C@@H](C)C[C@@H](C)[C@@H](O)C/C=C/Cl`, 40 µM.
In the case of `C=CC[C@@H](O)[C@H](C)CCCC[C@@H](O)[C@H](C)C[C@H](C)CC[C@@H](O)C/C(=C\Cl)Cc1ccccc1`, the EC50 was 6.5 µM.
Turning to `C[C@H](CC[C@@H](O)C/C(=C/Cl)Cc1ccccc1)C[C@@H](C)[C@@H](O)C/C=C/Cl`, the 50% effective concentration (EC50) turned out to be 24 µM.
With `C=CC[C@@H](O)/C(C)=C/[C@@H](O)CC/C(=C\Cl)Cc1ccccc1` the figure was above 50 µM; with `CCC(=O)N(C)CCC/C(=C\Cl)C/C=C(\C)C[C@@H](C)C[C@@H](C)[C@H]1CC(OC)=CC(=O)O1`, 14 µM.
To `COC1=CC(=O)O[C@@H]([C@H](C)C[C@H](C)CC[C@@H](O)C/C(=C/Cl)Cc2ccccc2)C1` belongs 15 µM.
